According to ChEMBL document CHEMBL4052588, “Design of a Biased Potent Small Molecule Inhibitor of the Bromodomain and PHD Finger-Containing (BRPF) Proteins Suitable for Cellular and in Vivo Studies” (J Med Chem, 2017):

What was measured:
[1] = molecular target: Chromatin remodeling regulator CECR2 (Homo sapiens, UniProt Q9BXF3); experiment: Inhibition of human His tagged CECR2 incubated for 30 mins followed by addition of biotinylated peptide and further incubation for 30 mins measured by AlphaScreen assay
Sequence of Chromatin remodeling regulator CECR2 (Q9BXF3 whole entry): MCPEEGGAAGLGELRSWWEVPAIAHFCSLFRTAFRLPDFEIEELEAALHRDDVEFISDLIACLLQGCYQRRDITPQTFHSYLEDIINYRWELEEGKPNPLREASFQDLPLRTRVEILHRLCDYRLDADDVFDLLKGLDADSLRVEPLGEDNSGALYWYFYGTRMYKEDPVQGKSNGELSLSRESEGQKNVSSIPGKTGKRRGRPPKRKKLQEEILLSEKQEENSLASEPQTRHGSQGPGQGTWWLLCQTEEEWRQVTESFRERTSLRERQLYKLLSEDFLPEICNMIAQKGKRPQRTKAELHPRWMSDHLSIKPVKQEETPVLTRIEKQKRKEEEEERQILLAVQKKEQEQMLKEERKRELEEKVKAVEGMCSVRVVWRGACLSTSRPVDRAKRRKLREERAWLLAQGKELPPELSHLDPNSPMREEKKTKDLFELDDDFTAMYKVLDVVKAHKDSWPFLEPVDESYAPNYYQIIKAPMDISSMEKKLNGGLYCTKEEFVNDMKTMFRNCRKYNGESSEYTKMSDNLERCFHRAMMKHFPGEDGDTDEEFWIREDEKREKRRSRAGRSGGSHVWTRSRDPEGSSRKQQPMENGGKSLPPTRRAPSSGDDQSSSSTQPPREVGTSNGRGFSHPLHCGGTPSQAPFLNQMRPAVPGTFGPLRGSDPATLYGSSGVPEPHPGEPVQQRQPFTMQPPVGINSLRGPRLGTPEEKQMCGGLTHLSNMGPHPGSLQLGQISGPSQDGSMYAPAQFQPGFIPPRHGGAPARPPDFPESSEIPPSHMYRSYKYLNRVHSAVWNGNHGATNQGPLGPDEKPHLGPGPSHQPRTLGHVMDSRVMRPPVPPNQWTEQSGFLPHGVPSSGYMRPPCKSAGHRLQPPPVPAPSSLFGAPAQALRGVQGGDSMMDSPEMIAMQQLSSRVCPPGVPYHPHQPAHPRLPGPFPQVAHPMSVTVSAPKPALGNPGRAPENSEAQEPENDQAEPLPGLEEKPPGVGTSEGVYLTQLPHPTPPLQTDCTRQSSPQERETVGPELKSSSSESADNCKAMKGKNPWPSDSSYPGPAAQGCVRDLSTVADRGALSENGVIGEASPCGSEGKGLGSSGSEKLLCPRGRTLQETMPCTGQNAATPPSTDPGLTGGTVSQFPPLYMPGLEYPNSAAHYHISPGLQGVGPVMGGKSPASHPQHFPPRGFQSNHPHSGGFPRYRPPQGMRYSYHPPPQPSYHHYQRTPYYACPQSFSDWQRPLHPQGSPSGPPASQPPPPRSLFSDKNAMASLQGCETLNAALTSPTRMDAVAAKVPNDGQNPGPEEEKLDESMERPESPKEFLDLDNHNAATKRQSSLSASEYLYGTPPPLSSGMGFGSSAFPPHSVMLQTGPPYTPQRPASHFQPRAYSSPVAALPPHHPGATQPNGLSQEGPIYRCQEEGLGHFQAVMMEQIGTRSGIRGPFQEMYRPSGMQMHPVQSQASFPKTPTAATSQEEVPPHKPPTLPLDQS

[2] = molecular target: Histone acetyltransferase KAT2B (Homo sapiens, UniProt Q92831); experiment: Inhibition of human PCAF expressed in Escherichia coli BL21 after 1 hr by BROMOscan assay
Sequence of Histone acetyltransferase KAT2B (Q92831 whole entry): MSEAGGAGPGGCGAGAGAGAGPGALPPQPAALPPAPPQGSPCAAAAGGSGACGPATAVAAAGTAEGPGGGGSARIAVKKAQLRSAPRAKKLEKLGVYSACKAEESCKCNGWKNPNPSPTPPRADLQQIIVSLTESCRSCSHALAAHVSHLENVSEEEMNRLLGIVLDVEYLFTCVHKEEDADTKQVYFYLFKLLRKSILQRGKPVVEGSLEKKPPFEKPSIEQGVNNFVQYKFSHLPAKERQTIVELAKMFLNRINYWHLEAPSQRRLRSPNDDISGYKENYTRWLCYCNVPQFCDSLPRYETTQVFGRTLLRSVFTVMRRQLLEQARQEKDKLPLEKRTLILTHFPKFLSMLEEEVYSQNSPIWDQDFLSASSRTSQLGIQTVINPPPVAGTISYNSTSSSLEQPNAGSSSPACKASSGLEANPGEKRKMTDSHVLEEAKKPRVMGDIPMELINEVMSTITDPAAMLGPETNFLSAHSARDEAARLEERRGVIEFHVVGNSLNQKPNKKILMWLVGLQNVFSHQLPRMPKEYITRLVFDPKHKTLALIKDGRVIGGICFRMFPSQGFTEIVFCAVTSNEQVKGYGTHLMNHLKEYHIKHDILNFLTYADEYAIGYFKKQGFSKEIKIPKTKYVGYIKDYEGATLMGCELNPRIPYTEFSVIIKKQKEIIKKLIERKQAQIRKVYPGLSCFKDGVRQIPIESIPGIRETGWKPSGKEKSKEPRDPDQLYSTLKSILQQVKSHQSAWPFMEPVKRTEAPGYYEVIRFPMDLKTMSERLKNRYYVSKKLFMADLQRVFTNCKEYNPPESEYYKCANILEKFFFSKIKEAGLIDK

[3] = Fraction absorbed in CD-1 mouse at 3 mg/kg, po; format: ADME, organism-based; conditions: in vivo, read-out: Fabs
Procedure, shortened: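 Female CD-1 mice (n = 3), single dosing: intravenous 1.0 mg/kg, or oral 3.0 mg/kg given as a suspension. Blood levels were followed over time to derive clearance, volume of distribution, elimination half-life, Cmax, Tmax, AUC0−∞, oral bioavailability and fraction absorbed.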

[4] = test system: SW948; experiment: Growth inhibition of human SW948 cells after 72 hrs; format: functional; conditions: SW948, 72 h
[5] = Growth inhibition of human OCUM1 cells after 72 hrs; format: functional; conditions: OCUM1, 72 h

IC50 [1] [µM] | IC50 [2] [µM] | Fa [3] [%] | GI50 [4] [µM] | Structure (SMILES) | GI50 [5] [µM]
> 20 | > 100 | – | – | CCc1cc2cc(NS(=O)(=O)c3ccc(C#N)cc3)ccc2n(CC)c1=O | –
– | – | 51 | 1 to 10 | Cc1cc2cc(NS(=O)(=O)c3ccc(C#N)cc3)ccc2n(C)c1=O | 1 to 10
